Measured values from ChEMBL document CHEMBL1287648, “Development of 3-aryl-1-isoquinolinamines as potent antitumor agents based on CoMFA” (Eur J Med Chem, 2010).

Columns and labels:
CAKI-1 = test: Cytotoxicity against human Caki1 cells by sulforhodamine B method; type: functional, cell-based
HCT-116 = test: Cytotoxicity against human HCT116 cells by sulforhodamine B method; type: functional, cell-based
PC-3 = test: Cytotoxicity against human PC3 cells by sulforhodamine B method; type: functional, cell-based
PANC-1 = test: Cytotoxicity against human PANC1 cells by sulforhodamine B method; type: functional, cell-based
SK-MEL-28 = test: Cytotoxicity against human SK-MEL-28 cells by sulforhodamine B method; type: functional, cell-based
SNB-19 = test: Cytotoxicity against human SNB19 cells by sulforhodamine B method; type: functional, cell-based
OVCAR-3 = test: Cytotoxicity against human OVCAR-3 cells by sulforhodamine B method; type: functional, cell-based
MDA-MB-231 = test: Cytotoxicity against human MDA-MB-231 cells by sulforhodamine B method; type: functional, cell-based
A549 = test: Cytotoxicity against human A549 cells by sulforhodamine B method; type: functional, cell-based
HeLa [1] = test: Induction of apoptosis in human HeLa cells at 50 nM after 24 hrs using propidium iodide/annexin V staining by flow cytometry relative to control; type: functional
Summary of the method: (§1)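 Annexin V/PI apoptosis assay: HeLa cells given compound (50–500 nM, 24 h) or no treatment, then co-stained with FITC-annexin V and propidium iodide. Phosphatidylserine externalization was scored by flow cytometry, with early apoptotic (annexin V-positive) and late apoptotic quadrants read separately.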

HeLa [2] = test: Cell cycle arrest in human HeLa cells assessed as accumulation at G2/M phase at 50 nM after 24 hrs using propidium iodide staining by flow cytometry relative to control; type: functional
Summary of the method: (§2)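 HeLa cells exposed 24 h to compound (50–500 nM range) or left untreated, then washed and harvested. DNA was stained with propidium iodide and cell-cycle phase distribution measured by flow cytometry.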

HeLa [3] = test: Cell cycle arrest in human HeLa cells assessed as accumulation at G2/M phase at 100 nM after 24 hrs using propidium iodide staining by flow cytometry relative to control; type: functional; summary of the method: as §2
HeLa [4] = test: Cell cycle arrest in human HeLa cells assessed as accumulation at G1 phase at 200 nM after 24 hrs using propidium iodide staining by flow cytometry relative to control; type: functional; summary of the method: as §2
HeLa [5] = test: Induction of apoptosis in human HeLa cells at 100 nM after 24 hrs using propidium iodide/annexin V staining by flow cytometry relative to control; type: functional; summary of the method: as §1
HeLa [6] = test: Cell cycle arrest in human HeLa cells assessed as accumulation at G2/M phase at 500 nM after 24 hrs using propidium iodide staining by flow cytometry relative to control; type: functional; summary of the method: as §2
HeLa [7] = test: Cell cycle arrest in human HeLa cells assessed as accumulation at S phase at 200 nM after 24 hrs using propidium iodide staining by flow cytometry relative to control; type: functional; summary of the method: as §2
HeLa [8] = test: Cell cycle arrest in human HeLa cells assessed as accumulation at S phase at 50 nM after 24 hrs using propidium iodide staining by flow cytometry relative to control; type: functional; summary of the method: as §2
HeLa [9] = test: Cell cycle arrest in human HeLa cells assessed as accumulation at S phase at 100 nM after 24 hrs using propidium iodide staining by flow cytometry relative to control; type: functional; summary of the method: as §2
HeLa [10] = test: Cell cycle arrest in human HeLa cells assessed as accumulation at G1 phase at 50 nM after 24 hrs using propidium iodide staining by flow cytometry relative to control; type: functional; summary of the method: as §2
HeLa [11] = test: Cell cycle arrest in human HeLa cells assessed as accumulation at G1 phase at 300 nM after 24 hrs using propidium iodide staining by flow cytometry relative to control; type: functional; summary of the method: as §2
HeLa [12] = test: Cell cycle arrest in human HeLa cells assessed as accumulation at S phase at 500 nM after 24 hrs using propidium iodide staining by flow cytometry relative to control; type: functional; summary of the method: as §2
HeLa [13] = test: Cell cycle arrest in human HeLa cells assessed as accumulation at S phase at 300 nM after 24 hrs using propidium iodide staining by flow cytometry relative to control; type: functional; summary of the method: as §2
HeLa [14] = test: Induction of apoptosis in human HeLa cells at 300 nM after 24 hrs using propidium iodide/annexin V staining by flow cytometry relative to control; type: functional; summary of the method: as §1
HeLa [15] = test: Cell cycle arrest in human HeLa cells assessed as accumulation at G1 phase at 500 nM after 24 hrs using propidium iodide staining by flow cytometry relative to control; type: functional; summary of the method: as §2
HeLa [16] = test: Cell cycle arrest in human HeLa cells assessed as accumulation at G2/M phase at 300 nM after 24 hrs using propidium iodide staining by flow cytometry relative to control; type: functional; summary of the method: as §2
HeLa [17] = test: Induction of apoptosis in human HeLa cells at 200 nM after 24 hrs using propidium iodide/annexin V staining by flow cytometry relative to control; type: functional; summary of the method: as §1
HeLa [18] = test: Cell cycle arrest in human HeLa cells assessed as accumulation at G2/M phase at 200 nM after 24 hrs using propidium iodide staining by flow cytometry relative to control; type: functional; summary of the method: as §2
HeLa [19] = test: Cell cycle arrest in human HeLa cells assessed as accumulation at G1 phase at 100 nM after 24 hrs using propidium iodide staining by flow cytometry relative to control; type: functional; summary of the method: as §2
HeLa [20] = test: Induction of apoptosis in human HeLa cells at 500 nM after 24 hrs using propidium iodide/annexin V staining by flow cytometry relative to control; type: functional; summary of the method: as §1

| Compound | IC50 (CAKI-1) | IC50 (HCT-116) | IC50 (PC-3) | IC50 (PANC-1) | IC50 (SK-MEL-28) | IC50 (SNB-19) | IC50 (OVCAR-3) | IC50 (MDA-MB-231) | IC50 (A549) | also measured |
| --- | --- | --- | --- | --- | --- | --- | --- | --- | --- | --- |
| COc1cccc(-c2cc3cc(C)ccc3c(N)n2)c1 | 0.69 µM | 0.59 µM | 1.19 µM | 1.28 µM | 0.72 µM | 0.75 µM | 0.47 µM | 0.57 µM | 0.107 µM |  |
| Cc1ccc2c(N)nc(-c3c(C)cccc3C)cc2c1 | 0.12 µM | 0.17 µM | 0.24 µM | 0.21 µM | 0.23 µM | 0.24 µM | 0.16 µM | 0.14 µM | 0.38 µM |  |
| Cc1cccc(-c2cc3cc(C)ccc3c(N)n2)c1 | 0.16 µM | 0.18 µM | 0.22 µM | 0.2 µM | 0.25 µM | 0.21 µM | 0.15 µM | 0.15 µM | 0.182 µM |  |
| COc1cccc(-c2cc3ccc(C)cc3c(N)n2)c1 | 0.14 µM | 0.21 µM | 0.42 µM | 0.47 µM | 0.41 µM | 0.48 µM | 0.24 µM | 0.17 µM | 0.447 µM |  |
| Cc1ccc2cc(-c3ccccc3C)nc(N)c2c1 | 0.14 µM | 0.12 µM | 0.26 µM | 0.2 µM | 0.18 µM | 0.16 µM | 0.1 µM | 0.075 µM | 0.0537 µM |  |
| CN(C)c1cccc2c(N)nc(-c3ccccc3)cc12 | > 10 µM | > 10 µM | > 10 µM | > 10 µM | > 10 µM | > 10 µM | > 10 µM | > 10 µM | > 10 µM |  |
| COc1ccc(-c2cc3cc(C)ccc3c(N)n2)cc1OC | 0.51 µM | 0.85 µM | 2.69 µM | 1.75 µM | 1.41 µM | 2.15 µM | 0.57 µM | 0.66 µM | 0.562 µM |  |
| Cc1ccc2c(N)nc(-c3ccc4c(c3)OCO4)cc2c1 | 0.11 µM | 0.16 µM | 0.19 µM | 0.22 µM | 0.22 µM | 0.23 µM | 0.16 µM | 0.13 µM | 0.141 µM |  |
| COc1ccc(-c2cc3cc(C)ccc3c(N)n2)c(C)c1 | 0.12 µM | 0.17 µM | 0.25 µM | 0.24 µM | 0.29 µM | 0.28 µM | 0.17 µM | 0.15 µM | 0.17 µM |  |
| COc1cc2cc(-c3ccccc3)nc(N)c2cc1OC | 0.59 µM | 0.52 µM | 0.58 µM | 0.67 µM | 0.75 µM | 0.71 µM | 0.27 µM | 0.44 µM | 0.129 µM |  |
| COc1cccc(-c2cc3cc(OC)c(OC)cc3c(N)n2)c1 | 0.17 µM | 0.16 µM | 0.18 µM | 0.19 µM | 0.23 µM | 0.22 µM | 0.074 µM | 0.14 µM | 0.759 µM | Activity (HeLa [1]): 5.92%; Activity (HeLa [2]): 35.8%; Activity (HeLa [3]): 48.59%; Activity (HeLa [4]): 15.58%; Activity (HeLa [5]): 6.14%; Activity (HeLa [6]): 86.98%; Activity (HeLa [7]): 11.36%; Activity (HeLa [8]): 15.37%; Activity (HeLa [9]): 16.12%; Activity (HeLa [10]): 48.83%; Activity (HeLa [11]): 10.26%; Activity (HeLa [12]): 4.77%; Activity (HeLa [13]): 6.6%; Activity (HeLa [14]): 9.78%; Activity (HeLa [15]): 8.25%; Activity (HeLa [16]): 83.14%; Activity (HeLa [17]): 8.8%; Activity (HeLa [18]): 73.06%; Activity (HeLa [19]): 35.29%; Activity (HeLa [20]): 12.52% |
| COc1cc(OC)cc(-c2cc3cc(OC)c(OC)cc3c(N)n2)c1 | 0.54 µM | 0.77 µM | 0.72 µM | 0.7 µM | 0.69 µM | 0.4 µM | 0.19 µM | 0.4 µM | 0.282 µM |  |
| COc1cc2cc(-c3ccccc3C)nc(N)c2cc1OC | 0.67 µM | 0.78 µM | 1.25 µM | 0.83 µM | 0.91 µM | 0.56 µM | 0.38 µM | 0.54 µM | 0.437 µM |  |
| Cc1ccccc1-c1cc2c(N(C)C)cccc2c(N)n1 | > 10 µM | > 10 µM | > 10 µM | > 10 µM | > 10 µM | > 10 µM | > 10 µM | > 10 µM | > 10 µM |  |
| COc1ccc(-c2cc3c(N(C)C)cccc3c(N)n2)cc1OC | > 10 µM | > 10 µM | > 10 µM | > 10 µM | > 10 µM | > 10 µM | > 10 µM | > 10 µM | > 10 µM |  |
| Cc1ccc2c(N)nc(-c3ccccc3C)cc2c1 |  |  |  |  |  |  |  |  | 0.162 µM |  |
